Results on 14 molecules are retold here after ChEMBL document CHEMBL1121652, “Allylprodine analogues as receptor probes. Evidence that phenolic and nonphenolic ligands interact with different subsites on identical opioid receptors” (J Med Chem, 1981).

The source made the active and inactive calls. Some results are limits rather than exact numbers.

Experiment [1] has as its system Mus musculus. Put plainly: Compound was tested for narcotic agonist activity in mice by mouse hotplate procedure; Inactive at 115 uM/kg. In kind it is functional, organism-based. The method, boiled down:
(§1)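 Male white Swiss-Webster mice, 25–35 g, at least five per dose. Baseline taken as three reaction times 15 min apart. Drug given s.c. in physiological saline. Hot plate read 10, 15 or 30 min after dosing, depending on compound class. Analgesia means postinjection time over double the control, with a 30 s cutoff. ED50 by probit analysis on free-base molar dose.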

Experiment [2] is filed under the species Mus musculus. The experiment can be described thus: Narcotic antagonistic potency evaluated by morphine-induced Straub tail phenomenon in mice. The class given is functional, organism-based. To be noted: read-out: pA2 (converted).
Experiment [3] is filed under the species Cavia porcellus. Put plainly: Relative agonist molar potency on the electrically stimulated guinea pig myenteric plexus longitudinal muscle preparation at 10e-6; Inactive. In kind it is functional. The settings on record: Muscle tissue. The essentials: (§2)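 Electrically stimulated guinea pig ileum myenteric plexus–longitudinal muscle, measuring inhibition of twitch. Compounds active at 10⁻⁷ M or below were run in at least three independent preparations. Reversibility was checked with naloxone 2 × 10⁻⁶ M in the bath.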

Experiment [4] has as its system Mus musculus. Put plainly: Compound was evaluated for antagonist activity only at subagonistic dose levels in mice by mouse hotplate procedure; Inactive at 115 uM/kg. The class given is functional, organism-based.
In experiment [5] the test system is Mus musculus. The experiment can be described thus: Compound was tested for narcotic agonist activity in mice by mouse hotplate procedure; Inactive at 110 uM/kg. In kind it is functional, organism-based. The essentials: as §1
The species entered for experiment [6] is Mus musculus. The experiment can be described thus: Compound was evaluated for antagonist activity only at subagonistic dose levels in mice by mouse hotplate procedure. The class given is functional.
Experiment [7] is filed under the species Cavia porcellus. Put plainly: Relative agonist molar potency on the electrically stimulated guinea pig myenteric plexus longitudinal muscle preparation. In kind it is functional, Muscle tissue. The method, boiled down: as §2
In experiment [8] the test system is Mus musculus. The experiment can be described thus: Compound was evaluated for antagonist activity only at subagonistic dose levels in mice by mouse hotplate procedure; Inactive at 15 umol/kg. The class given is functional, organism-based.
The species named for experiment [9] is Mus musculus. The experiment can be described thus: Compound was tested for narcotic agonist activity in mice by mouse hotplate procedure. The class given is functional. The method, boiled down: as §1
The species entered for experiment [10] is Mus musculus. Put plainly: Compound was tested for narcotic agonist activity (effective dose) by mouse hotplate procedure.
The test system of experiment [11] is Mus musculus. The experiment can be described thus: Compound was evaluated for antagonist activity only at subagonistic dose of 120 uM/kg levels in mice by mouse hotplate procedure. In kind it is functional.
For experiment [12], the system named is Mus musculus. The experiment can be described thus: Compound was tested for narcotic agonist activity in mice by mouse hotplate procedure; Inactive at 120 uM/kg. In kind it is functional, organism-based. The essentials: as §1
The subject of experiment [13] is Mus musculus. Put plainly: Compound was evaluated for antagonist activity only at subagonistic dose levels in mice by mouse hotplate procedure; Inactive at 26 uM/kg. The class given is functional, organism-based.
In experiment [14] the test system is Mus musculus. The experiment can be described thus: Compound was tested for narcotic agonist activity in mice by mouse hotplate procedure; Inactive at 100 uM/kg. In kind it is functional, organism-based. The essentials:
as §1

The test system of experiment [15] is Mus musculus. Put plainly: Compound was evaluated for antagonist activity only at subagonistic dose levels in mice by mouse hotplate procedure; Inactive at 100 uM/kg. In kind it is functional, organism-based.
In experiment [16] the test system is Mus musculus. Put plainly: Compound was evaluated for antagonist activity only at subagonistic dose levels in mice by mouse hotplate procedure; Inactive at 60 uM/kg. The class given is functional, organism-based.
The test system of experiment [17] is Mus musculus. Put plainly: Compound was tested for narcotic agonist activity in mice by mouse hotplate procedure; Inactive at 60 uM/kg. The class given is functional, organism-based. The essentials: as §1
Experiment [18] relates to Mus musculus. The experiment can be described thus: Compound was evaluated for antagonist activity only at subagonistic dose levels in mice by mouse hotplate procedure; Inactive at 30 umol/kg. The class given is functional, organism-based.
The subject of experiment [19] is Mus musculus. The experiment can be described thus: Compound was tested for narcotic agonist activity in mice by mouse hotplate procedure; Inactive at 55 uM/kg. In kind it is functional, organism-based. The method, boiled down: as §1
Experiment [20] is filed under the species Mus musculus. The experiment can be described thus: Narcotic antagonistic potency evaluated in morphine-induced Straub tail phenomenon in mice. The class given is functional, organism-based. The settings on record: read-out: pA2 (converted).
The species named for experiment [21] is Mus musculus. Put plainly: Compound was evaluated for antagonist activity only at subagonistic dose levels by mouse hotplate procedure. In kind it is functional.
Experiment [22] deals with Mus musculus. The experiment can be described thus: Compound was evaluated for antagonist activity only at subagonistic dose levels in mice by mouse hotplate procedure; Inactive at 17 uM/kg. In kind it is functional, organism-based.

On to `C=CC[C@H]1CN(C)CC[C@@]1(OC(=O)CC)c1cccc(OC)c1`, for which the ED50 result in the experiment on Mus musculus [1] is “inactive”. Also, the Kb in the experiment filed under Mus musculus [2] was at least 1 µM. The Potency entry in the experiment listed under Cavia porcellus [3] is “inactive”. In the experiment with Mus musculus [4], the AD50 result is “inactive”.
Regarding `C=CC[C@@H]1CN(CC=C)CC[C@@]1(OC(=O)CC)c1cccc(O)c1`, the ED50 entry with Mus musculus [5] was “inactive”. The AD50 in the experiment filed under Mus musculus [6] worked out at 74.13 µM/kg. The Kb in the experiment filed under Mus musculus [2] is at least 1 µM. Moreover, the Potency result in the experiment filed under Cavia porcellus [3] was “inactive”.
For `C=CC[C@@H]1CN(C)CC[C@@]1(OC(=O)CC)c1cccc(OC)c1`, in the experiment filed under Mus musculus [2], the Kb is at least 1 µM. The molecule also showed a Potency in the experiment filed under Cavia porcellus [7] of 0.12. Moreover, the AD50 result in the experiment with Mus musculus [8] is “inactive”. Besides, in the experiment listed under Mus musculus [9], the ED50 came out at 34.7 µmol/kg.
In the experiment filed under Mus musculus [10], `CN1CC[C@]23c4c5ccc(O)c4O[C@H]2[C@@H](O)C=C[C@H]3[C@H]1C5` [MORPHINE] had an ED50 of 12.4 µmol/kg.
Consider `C=CC[C@@H]1CN(C)CC[C@@]1(OC(=O)CC)c1cccc(O)c1`, for which the Kb in the experiment listed under Mus musculus [2] is at least 1 µM. Besides, in the experiment filed under Cavia porcellus [3], the Potency entry was “inactive”. In the experiment on Mus musculus [11], this molecule had an AD50 of 12%. The ED50 entry with Mus musculus [12] was “inactive”.
As to `C=CC[C@@H]1CN(CC=C)CC[C@@]1(OC(=O)CC)c1cccc(OC)c1`, the Kb in the experiment filed under Mus musculus [2] is at least 1 µM. In the experiment filed under Cavia porcellus [7], this molecule yielded a Potency of 0.033. This molecule registered an Inhibition in the experiment filed under Mus musculus [9] of 17%. Moreover, the AD50 entry in the experiment with Mus musculus [13] is “inactive”.
Consider `CCC[C@H]1CN(C)CC[C@@]1(OC(=O)CC)c1cccc(O)c1`, for which the ED50 entry with Mus musculus [14] was “inactive”. Further, the Kb in the experiment filed under Mus musculus [2] was at least 1 µM. For the same molecule, in the experiment filed under Cavia porcellus [3], the Potency result is “inactive”. Moreover, the AD50 entry with Mus musculus [15] is “inactive”.
On to `C=CC[C@H]1CN(C)CC[C@@]1(OC(=O)CC)c1cccc(O)c1`, for which the AD50 result with Mus musculus [16] was “inactive”. In addition, the ED50 entry in the experiment with Mus musculus [17] is “inactive”. Further, the Kb in the experiment filed under Mus musculus [2] is at least 1 µM. Besides, the Potency entry in the experiment filed under Cavia porcellus [3] was “inactive”.
With `C=CC[C@H]1CN(CC=C)CC[C@@]1(OC(=O)CC)c1cccc(O)c1`, the AD50 entry in the experiment with Mus musculus [18] is “inactive”. The Kb in the experiment filed under Mus musculus [2] is at least 1 µM. For the same molecule, the Potency entry in the experiment filed under Cavia porcellus [3] was “inactive”. Also, the ED50 result in the experiment on Mus musculus [19] is “inactive”.
Take `O=C1CC[C@@]2(O)[C@H]3Cc4ccc(O)c5c4[C@@]2(CCN3CC2CC2)[C@H]1O5` [NALTREXONE]: in the experiment listed under Mus musculus [20], the Kb was over 1 µM. This molecule also had an AD50 in the experiment filed under Mus musculus [21] of 0.031 µM/kg.
Consider `C=CCN1CC[C@]23c4c5ccc(O)c4O[C@H]2C(=O)CC[C@@]3(O)[C@H]1C5` [NALOXONE], for which, in the experiment listed under Mus musculus [20], the Kb was 0.00295 µM.
Take `C=CC[C@@H]1CN(C)CC[C@@]1(OC(=O)CC)c1ccccc1`: the Kb in the experiment listed under Mus musculus [2] is at least 1 µM. This molecule also came in with a Potency in the experiment listed under Cavia porcellus [7] of 4.51. For the same molecule, the ED50 in the experiment filed under Mus musculus [9] worked out at 0.54 µmol/kg.
`CCC(=O)OC1(c2cccc(O)c2)CCN(C)CC1`: the AD50 entry in the experiment on Mus musculus [22] was “inactive”. Moreover, the Kb in the experiment listed under Mus musculus [2] was at least 1 µM. In the experiment listed under Cavia porcellus [7], this molecule gave a Potency of 0.011. The ED50 in the experiment filed under Mus musculus [9] was 110 µmol/kg.
Regarding `CCC[C@@H]1CN(C)CC[C@@]1(OC(=O)CC)c1cccc(O)c1`, the ED50 entry in the experiment on Mus musculus [14] is “inactive”. For the same molecule, the Kb in the experiment listed under Mus musculus [2] is at least 1 µM. Besides, the Potency result in the experiment filed under Cavia porcellus [3] is “inactive”. The AD50 result in the experiment on Mus musculus [15] was “inactive”.

The ED50 is the midpoint of the dose-response relation. The term Inhibition denotes how much of the control response was suppressed. Higher therefore signals a response far below the control.
